High-throughput results: PubChem, several laboratories
Most compounds without a hit are left out; they make up all but 3.1% or so of the library.
ADAM10 inh = human ADAM10 inhibitors, primary screen, biochemical, QFRET, HTS. inhibition, % at 7 µM. AID 720582, 2013. hit rate 0.62% among 370,000. recombinant ADAM10, EDANS/DABCYL FRET peptide cleavage, 3 h. Disintegrin and metalloproteinase domain-containing protein 10 (Homo sapiens), O14672;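 active = inhibition above a per-campaign cutoff equal to the mean of compounds falling between control-based bounds plus 3 SD, cut at about 20% in these data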;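 also: 0% = DMSO wells while the 100% control is not disclosed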
ADAM17 inh = ADAM17 inhibitors, primary screen, biochemical, QFRET; recombinant ADAM17, EDANS/DABCYL FRET peptide cleavage; Disintegrin and metalloproteinase domain-containing protein 17 (Homo sapiens), P78536; AID 720648, 2013; hit rate 0.83% among 370,000; inhibition, % at 6.95 µM;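 active = inhibition above the mean of compounds lying between control limits plus 3 SD, set per campaign, cut at about 8.5% in these data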;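 also: 0% = DMSO-only wells as the low control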
Target sequence (P78536 215-824 limits assumed): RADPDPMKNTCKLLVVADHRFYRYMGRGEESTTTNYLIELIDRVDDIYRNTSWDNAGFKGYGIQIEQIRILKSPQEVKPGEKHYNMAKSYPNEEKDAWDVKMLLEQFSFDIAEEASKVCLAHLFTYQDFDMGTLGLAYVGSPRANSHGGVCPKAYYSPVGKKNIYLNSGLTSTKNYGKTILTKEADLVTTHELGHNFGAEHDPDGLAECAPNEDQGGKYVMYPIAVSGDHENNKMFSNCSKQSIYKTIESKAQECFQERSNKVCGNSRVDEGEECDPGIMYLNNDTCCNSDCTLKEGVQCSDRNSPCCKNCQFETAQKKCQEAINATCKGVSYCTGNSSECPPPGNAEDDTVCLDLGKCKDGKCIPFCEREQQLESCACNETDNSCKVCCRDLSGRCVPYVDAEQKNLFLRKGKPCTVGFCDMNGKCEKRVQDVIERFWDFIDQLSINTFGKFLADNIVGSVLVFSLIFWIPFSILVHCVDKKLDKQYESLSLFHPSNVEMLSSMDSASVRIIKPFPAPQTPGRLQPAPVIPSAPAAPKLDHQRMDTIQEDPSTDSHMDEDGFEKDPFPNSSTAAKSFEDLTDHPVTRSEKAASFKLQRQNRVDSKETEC
Hep lipid drop = inhibitors of hepatocyte lipid droplet formation, primary screen, imaging, high-throughput imaging, BODIPY stain | AML12 mouse hepatocytes, oleate lipid droplets | inhibition, % at 6.5 µM | hit rate 0.4% among 240,000;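 active = lipid droplet intensity inhibited by at least 50%, with more than 500 cells counted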
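Test system: AML12 hepatocytes (mouse); reagent: oleate loading, 100 µM; dosing: one dose, 6.5 µM compound; incubation: overnight exposure; signal: fluorescence imaging, 20x objective, two fields per well; read-out basis: % inhibition of corrected integrated BODIPY droplet signal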
MPTP inh = mitochondrial permeability transition pore inhibitors, primary screen, biochemical, isolated mouse mitochondria, absorbance; hit rate 1.4% among 360,000; AID 602449, 2012; inhibition, % at 10 µM; Ca2+ swelling absorbance, 30 min;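 active = inhibition of 50% or more, scaled per plate between neutral and stimulator controls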;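 also: 0% = DMSO wells given calcium and 100% = 1 mM EGTA wells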
aDG glyco act = activators of alpha-DG glycosylation, primary screen, uHTS, Pro5-aDG cells, AlphaScreen; hit rate 0.22% among 360,000; activation, % at 10 µM; alpha-DG glycosylation AlphaScreen (IIH6); 0% Pro5, 100% B10-LARGE cell signal;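 active = activation of at least 8% versus controls, or a plate z-score of at least 8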;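 also: Pro5 are CHO cells carrying HIG-tagged alpha-DG that lacks glycosylation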
V-ATPase pH = regulators of yeast V-ATPase proton pumping, primary screen, pHLuorin cytosolic pH fluorescence; S. cerevisiae; response, % at 10 µM; hit rate 0.37% among 350,000; AID 504577, 2011; in the data active = response mostly above about 7.3%, no sharp cut-off; inactive = mostly below about 5.4%; also: actives read high
Rh123 counter = fluorescence retest of MPTP screen hits in isolated mitochondria, single concentration | AID 624504, 2012 | hit rate 78% among 5,000 | inhibition, % at 10 µM | shares compounds with MPTP inh | membrane potential, Rhodamine 123 fluorescence; in the data active = inhibition above about 22%;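 also: 0% = DMSO vehicle and 100% = positive control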
MPTP abs DR = mitochondrial permeability transition pore inhibitors, dose response, biochemical, absorbance, uHTS hits; shares compounds with MPTP inh; isolated mitochondria swelling; IC50, µM; hit rate 58% among 780; AID 651561, 2012; in the data active = IC50 below about 20 µM
MPTP counter DR = fluorescent counter-screen in isolated mitochondria, dose response, counter-screen for MPTP inhibitor project, biochemical, fluorescence, uHTS hits; shares compounds with MPTP inh; isolated mitochondria counterscreen, fluorescence read-out; IC50, µM; hit rate 49% among 780; AID 651564, 2012; in the data active = IC50 below about 80 µM
Active calls of the source: *; nt = not tested or not shown.

SMILES | ADAM10 inh | ADAM17 inh | Hep lipid drop | MPTP inh | aDG glyco act | V-ATPase pH | Rh123 counter | others
CCOC(=O)N1CCN(C(=O)C[C@H]2C(=O)N(CCCOC)C3=CCCCC[C@]32C(=O)OC)CC1 | -0.6 | -1.8 | nt | nt | nt | nt | nt
O=C(c1ccc(S(=O)(=O)c2ccccc2Cl)c([N+](=O)[O-])c1)N1CCCCCC1 | -9.9 | -3.0 | 7.8 | 79.1* | 1.6 | 2.6 | 49.2*
O=[N+]([O-])c1ccc2c(c1N1CCCCC1)=NC1(CCCCC1)[N+]=2[O-] | -0.7 | 0.1 | -25.5 | 57.8* | 0.0 | 3.3 | 35.7*
COc1ccc(CN2CN3Cc4ccccc4C3CS2(=O)=O)cc1 (stereo unspecified) | -0.8 | -1.1 | nt | nt | nt | nt | nt
Cc1ccc(NC(=O)C2CCN(S(=O)(=O)c3ccc4c(c3)NC(=O)C(C)S4)CC2)c(C)c1 (stereo unspecified) | -0.1 | -3.1 | -12.1 | 0.5 | 0.4 | 1.9 | nt
Cc1c(O)ccc(/C(Cc2ccc3ccccc3n2)=N\O)c1O | 3.0 | 2.1 | nt | 72.9* | 0.5 | 0.0 | 34.5*
Cn1c(=O)c(=O)n(C)c2cc(N3CCOCC3)c(NS(=O)(=O)c3ccc(F)c(Cl)c3)cc21 | -16.9 | -3.1 | -24.5 | 1.1 | 0.1 | 0.0 | nt
CCOC(=O)c1ccc(-n2[nH]c(-c3ccccc3)cc2=O)cc1 | 12.5 | 4.3 | 2.4 | 88.4* | -0.3 | 4.2 | 78.6*
FC(F)(F)Oc1ccc(NC(=S)Nc2ccccc2N2CCOCC2)cc1 | -3.1 | -2.1 | -0.5 | 89.8* | -0.1 | 0.6 | 81.1*
Cc1ccccc1C(=O)NC(=S)NC1CCSC1=O (stereo unspecified) | 0.2 | -1.1 | 4.2 | -0.5 | -0.2 | -0.3 | nt
CCOc1ccc(-n2c(SCC(=O)Nc3ccc(Oc4ccccc4)cc3)nnc2-c2ccncc2)cc1 | -8.0 | 1.8 | nt | nt | nt | nt | nt
Cn1cnc([N+](=O)[O-])c1Sc1nc2ccccc2[nH]1 | 1.4 | -0.4 | -2.1 | 0.4 | 0.2 | 0.1 | nt
CCn1c(CSc2nc3ccccc3s2)n[nH]c1=S | 10.8 | 3.3 | 8.3 | 0.3 | 0.1 | -5.7 | nt
CCN(CC)S(=O)(=O)c1cc(C)ccc1NC(=S)Nc1cccnc1 | 1.9 | 2.0 | -12.9 | 52.6* | 0.2 | 2.9 | 88.3*
O=C(Nc1ccccc1)Nc1nc(-c2ccccc2)cs1 | 1.3 | -0.8 | 2.3 | 84.8* | 0.2 | 2.4 | 80.0*
c1coc(CNc2ncnc3nc[nH]c23)c1 | 7.4 | -1.7 | -21.6 | -1.1 | 0.1 | 4.6 | nt
COC(=O)[C@]12C[C@H](CC(=O)NCc3ccc(OC)c(OC)c3)C(=O)N(Cc3ccc4c(c3)OCO4)C1=C[C@H](C(C)(C)C)O[C@@H]2C | 2.0 | -1.0 | nt | nt | nt | nt | nt
Cc1csc2c(N3CCN(C(=O)Nc4ccccc4)CC3)ncnc12 | -6.2 | -3.5 | 3.4 | 54.5* | 0.2 | 1.8 | 24.4*
S=C(Nc1ccc(Cl)cc1)Nc1cccc2cnccc12 | -4.9 | -1.1 | -27.7 | 102.3* | 2.1 | -2.0 | 93.2*
O=C(CSc1nnc(-c2ccncc2)n1-c1ccc(Br)cc1)c1ccccc1 | 5.4 | -0.7 | nt | nt | nt | nt | nt
CCc1nnc(NS(=O)(=O)c2ccc(NC(=S)NC(=O)/C=C/c3ccc(F)cc3)cc2)s1 | 2.7 | -1.6 | -14.8 | 53.0* | -0.1 | -0.8 | 39.8*
CN1CCN(c2nc(-c3ccccc3)c3cc(Cl)ccc3n2)CC1 | -132.0 | -44.1 | nt | 62.8* | 3.0 | -1.8 | -5.9 | MPTP abs DR=17*;MPTP counter DR=76.8*
COc1cccc(C(=O)Nc2ccccc2)c1 | -0.8 | -3.0 | nt | -0.4 | 0.0 | 0.3 | nt
CCOC(=O)c1nc2ccccc2nc1C | 1.8 | -1.5 | 11.2 | 0.5 | -0.3 | 2.7 | nt
Nc1[nH]c(C(=O)c2ccccc2)c(-c2ccc(F)cc2)c1C(=O)NCCc1c[nH]c2ccccc12 | -10.1 | -1.7 | nt | -0.2 | -0.3 | nt | nt
SMILES | ADAM10 inh | ADAM17 inh | Hep lipid drop | MPTP inh | aDG glyco act | V-ATPase pH | Rh123 counter | others
COc1ccc(C2C(C#N)=C(C)NC(C)=C2C#N)c(OC)c1 | -18.0 | -6.1 | 0.0 | -2.2 | 0.0 | -1.9 | nt
OC1(c2cccc(C(F)(F)F)c2)CCN(c2ncnc3c2[nH]c2ccc(F)cc23)CC1 | -84.4 | -38.6 | -0.8 | 50.4* | 3.7* | -4.8 | 87.4*
CC(C)C1Cc2c(sc3[nH]c(=S)n(Cc4ccccc4)c(=O)c23)CO1 (stereo unspecified) | -5.2 | -5.3 | 0.7 | 81.2* | -0.4 | 0.8 | 26.2*
Cc1ccc2c(c1)c1c3n2CCN(C(=O)CN2CCN(C)CC2)C3CCC1 (stereo unspecified) | -32.5 | -6.7 | nt | 75.0* | 1.4 | 0.7 | -8.3 | MPTP abs DR=19.7*;MPTP counter DR=>80
COc1ccc(NC(=O)CN(C)S(=O)(=O)c2ccc3c(c2)CCCN3C(C)=O)cc1 | -2.8 | -1.4 | 18.8 | -3.1 | -0.1 | 2.7 | nt
C[C@@H]1CN([C@H](C)CO)C(=O)c2cc(NC(=O)C3CCCCC3)ccc2O[C@@H]1CN(C)Cc1ccc(C(F)(F)F)cc1 | -0.8 | 4.4 | nt | 0.3 | 0.3 | -4.5 | nt
O=C(Nc1ccc(Cl)cc1)Nc1nc(-c2ccccc2O)cs1 | 8.9 | 2.3 | -0.2 | 98.8* | 0.8 | -3.8 | 67.0*
CCOC(=O)c1c(NC(=O)C2CCCCC2)sc2c1CCN(C(C)C)C2 | -14.4 | -5.2 | 7.4 | 21.3 | -0.2 | -3.2 | nt
Cc1nc(-c2ccc(F)cc2)c(CC(=O)N(C)CC(=O)Nc2ccccc2Cl)s1 | -0.8 | -2.1 | nt | -0.7 | 0.1 | -0.3 | nt
CCCCN1CCS(=O)(=O)N(Cc2cn(Cc3ccccc3Br)nn2)C(C(=O)OC)C1 (stereo unspecified) | -8.0 | -3.7 | nt | nt | nt | nt | nt
COc1cccc(CN(Cc2ccco2)C(c2ccc(F)cc2)c2nnnn2C(C)(C)C)c1 (stereo unspecified) | 1.4 | -2.0 | -62.3 | 1.1 | 0.2 | 3.5 | nt
COC(=O)[C@]12C[C@H](CC(=O)NCc3cccc(C(F)(F)F)c3)C(=O)N(Cc3ccc(Cl)cc3Cl)C1=C[C@H](C(C)C)O[C@@H]2C1CC1 | -3.1 | -2.1 | nt | nt | nt | nt | nt
CCN(c1ccccc1)S(=O)(=O)c1ccc(C(=O)NC2CCN(Cc3ccccc3)CC2)cc1 | nt | nt | nt | 65.7* | 2.5 | 3.6 | 63.8*
COc1ccc(NS(=O)(=O)c2cc(OC)ccc2OC)cc1 | -5.8 | -1.3 | nt | -2.5 | 0.0 | 0.8 | nt
CCCCNC(=O)C[C@@H]1C(=O)N(Cc2ccc(OC)cc2)C2=CCN(C(=O)OC(C)(C)C)C[C@]21C(=O)OCC | -0.1 | -1.4 | nt | nt | nt | nt | nt
Fc1ccccc1C1c2cccn2CCN1C(=S)Nc1ccc(Br)cc1 (stereo unspecified) | -5.5 | -6.9 | 12.2 | 101.0* | 0.0 | 3.2 | 92.0*
COc1ccc(CCNC(=O)c2ccc3c(c2)ncn3C2CCCCC2)cc1 | 7.8 | 3.4 | nt | nt | nt | nt | nt
COC(=O)c1ccc(N2CCN(S(=O)(=O)c3ccc(C)cc3)CC2)c([N+](=O)[O-])c1 | 2.6 | 1.6 | 11.5 | 56.1* | 1.0 | -1.6 | 65.3*
